The values that follow come from ChEMBL document CHEMBL1148313, “A new class of nonpeptide bradykinin B(2) receptor ligand, incorporating a 4-aminoquinoline framework. Identification of a key pharmacophore to determine species difference and agonist/antagonist profile” (J Med Chem, 2004).

The term Inhibition denotes the relative decrease from the control value, in per cent. One may read the IC50 as the concentration that gives 50% inhibition. Read a high IC50 as lower potency.

The test system of assay [1] is Cavia porcellus. Briefly: In vivo functional antagonistic activity in inhibiting BK (5 ug/kg, i.v.) induced bronchoconstriction in guinea pigs by 10 ug/kg iv administration. In short, it runs like this:
(§1)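 Male Hartley guinea pigs (470–750 g), fasted overnight, pentobarbital 30 mg/kg i.p., ventilated 10 mL/kg at 60 breaths/min, alcuronium 0.5 mg/kg i.v., propranolol 10 mg/kg s.c. BK in saline/0.1% BSA i.v.; compound in 5% citric acid i.v. 25 min after first BK, BK repeated 5 min later. Peak insufflation pressure rise (Konzett–Rössler); % inhibition versus vehicle, n = 3–4.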

Assay [2] has as its target T1, B2 bradykinin receptor (Cavia porcellus, UniProt O70526).
T1 sequence (O70526 whole entry): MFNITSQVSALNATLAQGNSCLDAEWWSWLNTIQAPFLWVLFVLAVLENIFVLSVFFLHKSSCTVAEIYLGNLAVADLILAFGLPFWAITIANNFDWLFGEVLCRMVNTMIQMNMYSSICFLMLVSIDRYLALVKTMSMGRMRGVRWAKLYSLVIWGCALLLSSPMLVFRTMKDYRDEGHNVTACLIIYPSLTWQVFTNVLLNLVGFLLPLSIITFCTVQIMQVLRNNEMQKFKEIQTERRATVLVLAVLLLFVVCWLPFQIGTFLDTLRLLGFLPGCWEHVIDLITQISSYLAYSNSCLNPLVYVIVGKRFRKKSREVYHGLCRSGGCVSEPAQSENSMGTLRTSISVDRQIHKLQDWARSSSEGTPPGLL
Briefly: Inhibition of specific binding of [3H]BK at 0.06 nM to bradykinin receptor B2 in guinea pig ileum membrane preparations by 50%. The format is cell membranes. Summed up:
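Ileum membranes from male Hartley guinea pigs, 0.2 mg protein/mL, in TES pH 6.8 containing phenanthroline, bacitracin, DTT, captopril and 0.1% BSA. Incubated with [3H]BK and compound at room temperature for 60 min. GF/B filtration, scintillation counting; nonspecific binding with 1 μM BK. Three experiments.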

For assay [3], the target named is T2, B2 bradykinin receptor (Homo sapiens, UniProt P30411).
T2 sequence (P30411 whole entry): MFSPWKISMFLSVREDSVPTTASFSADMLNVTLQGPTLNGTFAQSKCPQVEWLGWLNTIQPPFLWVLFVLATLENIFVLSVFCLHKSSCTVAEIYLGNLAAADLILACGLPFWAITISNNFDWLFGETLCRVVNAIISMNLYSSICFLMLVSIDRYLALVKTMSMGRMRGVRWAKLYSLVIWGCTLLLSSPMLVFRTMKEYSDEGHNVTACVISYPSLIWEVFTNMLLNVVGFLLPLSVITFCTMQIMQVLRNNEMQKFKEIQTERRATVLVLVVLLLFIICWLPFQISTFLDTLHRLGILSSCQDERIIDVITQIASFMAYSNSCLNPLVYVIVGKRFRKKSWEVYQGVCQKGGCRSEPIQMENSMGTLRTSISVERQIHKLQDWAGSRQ
Briefly: Inhibition of specific binding of [3H]BK at 1 nM to human bradykinin receptor B2 expressed in CHO cells by 50%. The format is cell-based. Summed up: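 Intact CHO (dhfr−) cells stably expressing human B2, seeded 3.0 × 10⁴/well for 1 day. Incubated with [3H]BK and compound 2 h at 4 °C in HEPES/N-methyl-D-glucamine buffer pH 7.2 with enalaprilat, bacitracin and 0.1% BSA. Cells lysed in SDS/NaOH and counted; nonspecific binding with 1 μM BK. Three experiments.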

Assay [4] deals with CHO. Kind of assay: Relative agonistic activity in IP formation compared to BK (10 nM) IPs in CHO cells expressing the cloned human B2 receptor at 1 uM concentration. It counts as functional, Cricetulus griseus. Summed up: (§2)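 Human B2-CHO cells labeled 24 h with [3H]inositol (1 μCi/mL). Preincubated in PBS/0.2% BSA with 10 mM LiCl for 30 min at 37 °C, then compound for 30 min at 37 °C. Stopped with 5% TCA. IP1–IP3 separated on AG 1-X8 and counted. Basal counts subtracted; response expressed relative to 10 nM BK.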

Assay [5] relates to CHO. Kind of assay: Relative agonistic activity in IP formation compared to BK (10 nM) IPs in CHO cells expressing the cloned human B2 receptor at 10 uM concentration. It counts as functional, Cricetulus griseus. Summed up: as §2
Assay [6] has as its system Cavia porcellus. Kind of assay: In vivo functional antagonistic activity in inhibiting BK (5 ug/kg, i.v.) induced bronchoconstriction in guinea pigs by 100 ug/kg iv administration. Summed up:
as §1

In turn, `Cc1cc(N(C)C)c2cccc(OCc3c(Cl)ccc(N(C)C(=O)CNC(=O)/C=C/c4ccc(C(=O)N(C)C)cc4)c3Cl)c2n1.Cl.Cl` came in with an Inhibition in assay [1] of 73.4%.

`CNC(=O)c1ccc(/C=C/C(=O)NCC(=O)N(C)c2ccc(Cl)c(COc3cccc4c(N5CCCC5)cc(C)nc34)c2Cl)cc1`: the IC50 in assay [2] came out at 2300 nM; in assay [3], 87 nM.

With `CNC(=O)c1ccc(/C=C/C(=O)NCC(=O)N(C)c2ccc(Cl)c(COc3cccc4c(NCCOC)cc(C)nc34)c2Cl)cc1`, the IC50 is 49 nM in assay [2] and 41 nM in assay [3].

As for `CNC(=O)c1ccc(/C=C/C(=O)NCC(=O)N(C)c2ccc(Cl)c(COc3cccc4c(N5CCN(C)CC5)cc(C)nc34)c2Cl)cc1`, the IC50 in assay [2] came to 1500 nM; in assay [3], 98 nM.

Consider `CNC(=O)c1ccc(/C=C/C(=O)NCC(=O)N(C)c2ccc(Cl)c(COc3cccc4c(N5CCCCC5)cc(C)nc34)c2Cl)cc1.Cl.Cl.Cl.Cl`, for which the IC50 in assay [2] turned out to be 68 nM; in assay [3], 1.1 nM. The Relative agonistic activity in assay [4] was 4.4%; in assay [5], 4.2%.

As to `CNC(=O)c1ccc(/C=C/C(=O)NCC(=O)N(C)c2ccc(Cl)c(COc3cccc4c(N(CCOC)CCOC)cc(C)nc34)c2Cl)cc1`, the IC50 in assay [2] stood at 560 nM; in assay [3], 19 nM.

With `CNC(=O)c1ccc(/C=C/C(=O)NCC(=O)N(C)c2ccc(Cl)c(COc3cccc4c(N5CCCCCC5)cc(C)nc34)c2Cl)cc1`, the IC50 in assay [2] was found to be 840 nM; in assay [3], 37 nM.

As for `Cc1cc(N2CCOCC2)c2cccc(OCc3c(Cl)ccc(N(C)C(=O)CNC(=O)/C=C/c4ccc(N5CCCC5=O)cc4)c3Cl)c2n1.Cl.Cl.Cl.Cl`, the IC50 in assay [2] stood at 13 nM; in assay [3] it was 1.8 nM. In addition, the figures for the Relative agonistic activity in assay [4] and in assay [5] were 6% and 9.2%, respectively.

Consider `Cc1cc(N2CCCCC2)c2cccc(OCc3c(Cl)ccc(N(C)C(=O)CNC(=O)/C=C/c4ccc(C(=O)N(C)C)cc4)c3Cl)c2n1.Cl.Cl.Cl.Cl`, for which the IC50 in assay [2] is 30 nM; in assay [3], 0.76 nM. Moreover, the Relative agonistic activity was found to be 17.2% in assay [4] and 21.8% in assay [5].

Turning to `Cc1cc(N(C)C)c2cccc(OCc3c(Cl)ccc(N(C)C(=O)CNC(=O)/C=C/c4ccc(C(=O)N(C)C)nc4)c3Cl)c2n1.Cl.Cl.Cl.Cl`, the values for the IC50 in assay [2] and in assay [3] were 8.1 nM and 4 nM, respectively. The same molecule gave an Inhibition in assay [1] of 89.7%.

Take `Cc1cc(N2CCCCC2)c2cccc(OCc3c(Cl)ccc(N(C)C(=O)CNC(=O)/C=C/c4ccc(N5CCCC5=O)cc4)c3Cl)c2n1.Cl.Cl.Cl.Cl`: the IC50 came out at 28 nM in assay [2] and 1.2 nM in assay [3]. Besides, the Relative agonistic activity in assay [4] was 14.8%; in assay [5], 18.7%.

With `CC(=O)Nc1ccc(/C=C/C(=O)NCC(=O)N(C)c2ccc(Cl)c(COc3cccc4c(N(C)C)cc(C)nc34)c2Cl)cc1C.Cl.Cl.Cl.Cl`, the IC50 in assay [2] was determined as 21 nM; in assay [3], 4.8 nM. The Inhibition in assay [6] is 94.7%.

As for `Cc1cc(N2CCOCC2)c2cccc(OCc3c(Cl)ccc(N(C)C(=O)CNC(=O)/C=C/c4ccc(C(=O)N(C)C)cc4)c3Cl)c2n1`, the values for the IC50 in assay [2] and in assay [3] were 43 nM and 0.88 nM, respectively.

Take `CNC(=O)c1ccc(/C=C/C(=O)NCC(=O)N(C)c2ccc(Cl)c(COc3cccc4c(N5CCOCC5)cc(C)nc34)c2Cl)cc1.Cl.Cl.Cl.Cl`: the IC50 in assay [2] was determined as 12 nM; in assay [3], 2.7 nM. For the same molecule, the results for the Relative agonistic activity in assay [4] and in assay [5] were 0.9% and -1.9%, respectively.

For the molecule `CNC(=O)c1ccc(/C=C/C(=O)NCC(=O)N(C)c2ccc(Cl)c(COc3cccc4c(N(C)C)cc(C)nc34)c2Cl)cc1OC.Cl.Cl.Cl.Cl`, the IC50 amounted to 5.6 nM in assay [2] and 2 nM in assay [3]. The Inhibition in assay [1] was 88.7%.

As for `CC(=O)Nc1ccc(/C=C/C(=O)NCC(=O)N(C)c2ccc(Cl)c(COc3cccc4c(N5CCOCC5)cc(C)nc34)c2Cl)cn1`, the IC50 in assay [2] worked out at 65 nM; in assay [3], 1.8 nM. In assay [6], this molecule yielded an Inhibition of 47.8%.

Take `Cc1cc(N2CCCCC2)c2cccc(OCc3c(Cl)ccc(N(C)C(=O)CNC(=O)/C=C/c4ccc(C(=O)Nc5ccncc5)cc4)c3Cl)c2n1.Cl`: the IC50 worked out at 240 nM in assay [2] and 0.52 nM in assay [3]. Moreover, the Relative agonistic activity in assay [4] was found to be 5.7%; in assay [5], 12.7%.

For `Cc1cc(N(C)C)c2cccc(OCc3c(Cl)ccc(N(C)C(=O)CNC(=O)/C=C/c4ccc(C(=O)NCc5ccccn5)cc4)c3Cl)c2n1.Cl`, the IC50 in assay [2] turned out to be 28 nM; in assay [3] it was 5.9 nM. The molecule further registered an Inhibition in assay [6] of 97.3%.

For `Cc1cc(N2CCCCC2)c2cccc(OCc3c(Cl)ccc(N(C)C(=O)CNC(=O)/C=C/c4ccc(NC(=O)c5ccncc5)cc4)c3Cl)c2n1.Cl`, the IC50 in assay [2] came out at 75 nM; in assay [3] it was 1.6 nM. Moreover, the figures for the Relative agonistic activity in assay [4] and in assay [5] were 5.6% and 5.3%, respectively.

For `CNC(=O)c1ccc(/C=C/C(=O)NCC(=O)N(C)c2ccc(Cl)c(COc3cccc4c(NCCN(C)C)cc(C)nc34)c2Cl)cc1`, the IC50 was found to be 2300 nM in assay [2] and 2500 nM in assay [3].

For the molecule `Cc1cc(N(C)C)c2cccc(OCc3c(Cl)ccc(N(C)C(=O)CNC(=O)/C=C/c4ccc(NC(=O)c5ccncc5)cc4)c3Cl)c2n1.Cl`, the IC50 in assay [2] was determined as 6.9 nM; in assay [3], 0.47 nM. For the same molecule, in assay [1], the Inhibition was 59%.

Take `CNC(=O)c1ccc(/C=C/C(=O)NCC(=O)N(C)c2ccc(Cl)c(COc3cccc4c(N5CCOCC5)cc(C)nc34)c2Cl)cn1.Cl`: the IC50 in assay [2] was 85 nM; in assay [3], 1.1 nM. The molecule also showed an Inhibition in assay [6] of 72.3%.

In the case of `Cc1cc(N(C)C)c2cccc(OCc3c(Cl)ccc(N(C)C(=O)CNC(=O)Nc4cccc(C(=O)Nc5ccncc5)c4)c3Cl)c2n1.Cl`, the IC50 in assay [2] was 12 nM; in assay [3] it was 2.2 nM. In assay [6], the Inhibition came out at 97.7%.

Regarding `CNC(=O)c1ccc(/C=C/C(=O)NCC(=O)N(C)c2ccc(Cl)c(COc3cccc4c(N(C)C)cc(C)nc34)c2Cl)cn1.Cl`, the results for the IC50 in assay [2] and in assay [3] were 1.2 nM and 1.6 nM, respectively. The Inhibition in assay [1] turned out to be 85.5%.

With `Cc1cc(N(C)C)c2cccc(OCc3c(Cl)ccc(N(C)C(=O)CNC(=O)/C=C/c4ccc(C(=O)Nc5ccncc5)cc4)c3Cl)c2n1.Cl`, the IC50 in assay [2] was found to be 5.1 nM; in assay [3], 0.7 nM. For the same molecule, the Inhibition in assay [1] is 86.3%.

As to `Cc1cc(N2CCOCC2)c2cccc(OCc3c(Cl)ccc(N(C)C(=O)CNC(=O)/C=C/c4ccc(NC(=O)c5ccncc5)cc4)c3Cl)c2n1.Cl`, the IC50 in assay [2] worked out at 29 nM; in assay [3], 1 nM. Besides, the Relative agonistic activity is -0.1% in assay [4] and 0.9% in assay [5].

In the case of `Cc1cc(N2CCOCC2)c2cccc(OCc3c(Cl)ccc(N(C)C(=O)CNC(=O)/C=C/c4ccc(C(=O)Nc5ccncc5)cc4)c3Cl)c2n1.Cl`, the IC50 came to 37 nM in assay [2] and 0.64 nM in assay [3]. Also, the Inhibition in assay [6] is 91.8%; in assay [1], 46.2%.

For the molecule `Cc1cc(N2CCCCC2)c2cccc(OCc3c(Cl)ccc(N(C)C(=O)CNC(=O)/C=C/c4ccc(C(=O)NCc5ccccn5)cc4)c3Cl)c2n1.Cl`, the 50% inhibitory concentration (IC50) was 40 nM in assay [2] and 2.5 nM in assay [3]. In assay [6], this molecule showed an Inhibition of 72.6%.

In the case of `CC(=O)Nc1ccc(/C=C/C(=O)NCC(=O)N(C)c2ccc(Cl)c(COc3cccc4c(N(C)C)cc(C)nc34)c2Cl)cn1.Cl`, the half-inhibitory concentration (IC50) was found to be 6.3 nM in assay [2] and 4.2 nM in assay [3]. The Inhibition in assay [1] came out at 89.4%.
